PMC6045484 (ACS Omega, 2018)
≈ marks a conversion by molar mass, not a printed value.

How the values were obtained:
[1] = tested on: L. donovani promastigotes; assay: in vitro antileishmanial activity, alamarBlue assay; type: cell-based, Leishmania donovani; settings: Leishmania donovani, 48 h
[2] = tested on: P. berghei (sensitive strain); assay: blood-schizontocidal activity against P. berghei infection in mice; type: in vivo, Plasmodium berghei; settings: Swiss mice
Outline: (§1)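 Swiss mice of either sex (about 15–20 g, same age), six per group, inoculated intraperitoneally on day 0 with 1 × 10^7 infected erythrocytes from a donor mouse. Oral test compound at 100, 50, 25 or 10 mg/kg, CQ diphosphate (10 mg/kg/day × 4) or vehicle started 4 h later, on D0 to D+3. Giemsa tail-blood smears on D+4 and D+7. Curative: parasites eliminated, no relapse, all mice surviving to D+60.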

A. fumigatus ATCC 90906 = assay: in vitro antifungal activity; type: cell-based, Aspergillus fumigatus
Outline: (§2)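 Modified NCCLS broth method in Sabouraud dextrose. Inoculum set by OD630 to 1.5 × 10^3 CFU/mL. Test compound serially diluted in 20% DMSO/saline, duplicate wells, up to 20 μg/mL. Incubated 70–74 h at 35 °C; 530 nm read before and after. IC50 is 50% growth inhibition; MIC is no detectable growth. MFC from clear wells subcultured on agar. Amphotericin B control.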

[3] = tested on: SK-MEL, KB, BT-549, SK-OV-3, VERO and LLC-PK1 cells; assay: cytotoxicity, neutral red uptake assay; type: cell-based, mammalian; settings: highest test concentration 4760 ng/mL
Outline: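 Cells seeded at 25 000/well and allowed 24 h to reach confluence. Test compound was then added and incubated 48 h. Viable cells were counted by a modified neutral red uptake method. The panel was four human cancer lines and two noncancerous mammalian kidney lines. Doxorubicin served as positive control and DMSO as negative control.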

SA (ATCC29213) = assay: in vitro antibacterial activity; type: cell-based; settings: Staphylococcus aureus
Outline: (§3)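 Test compound serially diluted in 20% DMSO/saline and plated in duplicate, up to 20 μg/mL. Inoculum in cation-adjusted Mueller–Hinton broth, pH 7.3, set by OD630 to 5 × 10^5 CFU/mL. Incubated 16–20 h at 35 °C; 530 nm read before and after. IC50 is 50% growth inhibition; MIC is no detectable growth. MBC from clear wells subcultured on agar. Ciprofloxacin control.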

C. neoformans ATCC90113 = assay: in vitro antifungal activity; type: cell-based, Cryptococcus neoformans
Outline: as §2

C. albicans ATCC90028 = assay: in vitro antifungal activity; type: cell-based, Candida albicans
Outline: as §2

P. falciparum (D6) = assay: in vitro antimalarial activity, plasmodial LDH; type: cell-based, Plasmodium falciparum
P. falciparum (W2) = assay: in vitro antimalarial activity, plasmodial LDH; type: cell-based, Plasmodium falciparum
Outline: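 P. falciparum-infected erythrocytes (2% parasitemia, 2% hematocrit) in RPMI 1640 with 10% human serum and 60 μg/mL amikacin. Exposed to test compound dilutions for 72 h at 37 °C under 90% N2/5% O2/5% CO2. LDH measured with Malstat reagent (30 min, room temperature), then NBT/PES for 1 h in the dark, stopped with 5% acetic acid, read at 650 nm. IC50 from dose-response curves.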

MRSA (ATCC33591) = assay: in vitro antibacterial activity; type: cell-based, methicillin-resistant Staphylococcus aureus
Outline: as §3

[4] = tested on: M. intracellulare (ATCC23068); assay: in vitro antibacterial activity, modified alamarBlue procedure; type: cell-based, Mycobacterium intracellulare
Outline: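 Modified alamarBlue microplate method. Test compound serially diluted in 20% DMSO/saline, duplicate wells, up to 20 μg/mL. Inoculum 2.0 × 10^6 CFU/mL in Middlebrook 7H9 with OADC, pH 7.3, containing 5% alamarBlue. Incubated 70–74 h at 37 °C, 10% CO2; fluorescence 544ex/590em read before and after. MIC: no blue-to-pink change. MBC by subculturing blue wells on agar. Ciprofloxacin control.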

[5] = tested on: multidrug-resistant P. yoelii nigeriensis; assay: blood-schizontocidal activity against P. yoelii nigeriensis infection in mice; type: in vivo, Plasmodium yoelii nigeriensis; settings: Swiss mice
Outline: as §1

C. glabrata ATCC90030 = assay: in vitro antifungal activity; type: cell-based, Candida glabrata
Outline: as §2

C. krusei ATCC6258 = assay: in vitro antifungal activity; type: cell-based, Candida krusei
Outline: as §2

[6] = highest test concentration 20 μg/mL
[7] = methicillin-resistant S. aureus, highest test concentration 20 μg/mL

CCCCCCCCOc1c(OC)cc(NC(C)CCCN)c2nc(C(C)(C)C)ccc12 (stereo not shown) [compound 49, N^4-(2-tert-Butyl-6-methoxy-5-(octyloxy)quinolin-8-yl)pentane-1,4-diamine]
IC50 ([1]; read-out: L. donovani IC50, promastigotes, 48 h): 5.2 µg/mL (≈ 11.7 µM) | IC90 ([1]; read-out: L. donovani IC90, promastigotes, 48 h): > 40 µg/mL | P. berghei blood-schizontocidal activity (mice cured/treated) ([2]; 10 mg/kg/day × 4, oral): active (4/6) | P. berghei blood-schizontocidal activity (mice cured/treated) ([2]; 25 mg/kg/day × 4, oral): curative (6/6) | P. berghei blood-schizontocidal activity (mice cured/treated) ([2]; 50 mg/kg/day × 4, oral): curative (6/6) | P. berghei blood-schizontocidal activity (mice cured/treated) ([2]; 100 mg/kg/day × 4, oral): curative (6/6) | IC50 (A. fumigatus ATCC 90906; Aspergillus fumigatus, ATCC90906, read-out: A. fumigatus IC50): > 20 µg/mL | MFC (A. fumigatus ATCC 90906; Aspergillus fumigatus, ATCC90906, read-out: A. fumigatus MFC): > 20 µg/mL | MIC (A. fumigatus ATCC 90906; Aspergillus fumigatus, ATCC90906, read-out: A. fumigatus MIC): > 20 µg/mL | cytotoxicity CTX [3]: NC (NC, not cytotoxic up to 4760 ng/mL (4.76 μg/mL)) | IC50 (SA (ATCC29213); ATCC29213, read-out: IC50 (concentration that affords 50% growth inhibition), SA): 3.4 µg/mL (≈ 7.66 µM) | MBC (SA (ATCC29213); ATCC29213, read-out: MBC (minimum bactericidal concentration), SA): 10 µg/mL (≈ 22.5 µM) | MIC (SA (ATCC29213); ATCC29213, read-out: MIC, SA): 5 µg/mL (≈ 11.3 µM) | IC50 (C. neoformans ATCC90113; Cryptococcus neoformans, ATCC90113, read-out: C. neoformans IC50): 2.15 µg/mL (≈ 4.85 µM) | MFC (C. neoformans ATCC90113; Cryptococcus neoformans, ATCC90113, read-out: C. neoformans MFC): 5 µg/mL (≈ 11.3 µM) | MIC (C. neoformans ATCC90113; Cryptococcus neoformans, ATCC90113, read-out: C. neoformans MIC): 5 µg/mL (≈ 11.3 µM) | IC50 (C. albicans ATCC90028; Candida albicans, ATCC90028, read-out: C. albicans IC50): 7.44 µg/mL (≈ 16.8 µM) | MFC (C. albicans ATCC90028; Candida albicans, ATCC90028, read-out: C. albicans MFC): 10 µg/mL (≈ 22.5 µM) | MIC (C. albicans ATCC90028; Candida albicans, ATCC90028, read-out: C. albicans MIC): 10 µg/mL (≈ 22.5 µM) | IC50 (P. falciparum (D6); Plasmodium falciparum, D6, 72 h, read-out: P. falciparum (D6) IC50): 0.053 µg/mL (≈ 0.119 µM) | IC50 (P. falciparum (W2); Plasmodium falciparum, W2, 72 h, read-out: P. falciparum (W2) IC50, CQ-resistant W2 strain, 72 h): 0.04 µg/mL (≈ 0.0902 µM) | MIC (MRSA (ATCC33591); Staphylococcus aureus, ATCC33591|MRSA, read-out: MIC, MRSA): 5 µg/mL (≈ 11.3 µM) | IC50 ([4]; Mycobacterium intracellulare, ATCC23068, read-out: IC50 (concentration that affords 50% growth inhibition), M. intracellulare): 7.43 µg/mL (≈ 16.7 µM) | MBC ([4]; Mycobacterium intracellulare, ATCC23068, read-out: MBC (minimum bactericidal concentration), M. intracellulare): 20 µg/mL (≈ 45.1 µM) | MIC ([4]; Mycobacterium intracellulare, ATCC23068, read-out: MIC, M. intracellulare): 10 µg/mL (≈ 22.5 µM) | P. yoelii nigeriensis blood-schizontocidal activity (mice cured/treated) ([5]; 25 mg/kg/day × 4, oral): inactive (0/6) | P. yoelii nigeriensis blood-schizontocidal activity (mice cured/treated) ([5]; 50 mg/kg/day × 4, oral): active (3/6) | P. yoelii nigeriensis blood-schizontocidal activity (mice cured/treated) ([5]; 100 mg/kg/day × 4, oral): active (4/6)

CCCCCCCCOc1c(OC)cc(NC(C)CCCNC(=O)C(N)CCCCN)c2nc(C(C)(C)C)ccc12 (stereo not shown) [compound 117, 2,6-Diamino-N-(4-(2-tert-butyl-6-methoxy-5-(octyloxy)quinolin-8-lamino)pentyl)-hexanamide]
C. glabrata IC50 (C. glabrata ATCC90030): NA (NA, no activity at the highest test concentration of 20 μg/mL) | C. glabrata MFC (C. glabrata ATCC90030): NA (NA, no activity at the highest test concentration of 20 μg/mL) | C. glabrata MIC (C. glabrata ATCC90030): NA (NA, no activity at the highest test concentration of 20 μg/mL) | A. fumigatus IC50 (A. fumigatus ATCC 90906): NA (NA, no activity at the highest test concentration of 20 μg/mL) | A. fumigatus MFC (A. fumigatus ATCC 90906): NA (NA, no activity at the highest test concentration of 20 μg/mL) | A. fumigatus MIC (A. fumigatus ATCC 90906): NA (NA, no activity at the highest test concentration of 20 μg/mL) | cytotoxicity CTX [3]: NC (NC, not cytotoxic up to 4760 ng/mL (4.76 μg/mL)) | IC50 (concentration that affords 50% growth inhibition), SA (SA (ATCC29213); [6]): NA (NA, no activity at the highest test concentration of 20 μg/mL) | MBC (minimum bactericidal concentration), SA (SA (ATCC29213); [6]): NA (NA, no activity at the highest test concentration of 20 μg/mL) | MIC, SA (SA (ATCC29213); [6]): NA (NA, no activity at the highest test concentration of 20 μg/mL) | C. neoformans IC50 (C. neoformans ATCC90113): 11.92 µg/mL | C. neoformans MFC (C. neoformans ATCC90113): >20 µg/mL | C. neoformans MIC (C. neoformans ATCC90113): >20 µg/mL | C. albicans IC50 (C. albicans ATCC90028): NA (NA, no activity at the highest test concentration of 20 μg/mL) | C. albicans MFC (C. albicans ATCC90028): NA (NA, no activity at the highest test concentration of 20 μg/mL) | C. albicans MIC (C. albicans ATCC90028): NA (NA, no activity at the highest test concentration of 20 μg/mL) | P. falciparum (D6) IC50 (P. falciparum (D6); CQ-sensitive D6 strain, 72 h): NA (NA, not active) | P. falciparum (W2) IC50 (P. falciparum (W2); CQ-resistant W2 strain, 72 h): NA (NA, not active) | IC50 (concentration that affords 50% growth inhibition), MRSA (MRSA (ATCC33591); [7]): NA (NA, no activity at the highest test concentration of 20 μg/mL) | MBC (minimum bactericidal concentration), MRSA (MRSA (ATCC33591); [7]): NA (NA, no activity at the highest test concentration of 20 μg/mL) | MIC, MRSA (MRSA (ATCC33591); [7]): NA (NA, no activity at the highest test concentration of 20 μg/mL) | C. krusei IC50 (C. krusei ATCC6258): NA (NA, no activity at the highest test concentration of 20 μg/mL) | C. krusei MFC (C. krusei ATCC6258): NA (NA, no activity at the highest test concentration of 20 μg/mL) | C. krusei MIC (C. krusei ATCC6258): NA (NA, no activity at the highest test concentration of 20 μg/mL) | IC50 (concentration that affords 50% growth inhibition), M. intracellulare [4, 6]: NA (NA, no activity at the highest test concentration of 20 μg/mL) | MBC (minimum bactericidal concentration), M. intracellulare [4, 6]: NA (NA, no activity at the highest test concentration of 20 μg/mL) | MIC, M. intracellulare [4, 6]: NA (NA, no activity at the highest test concentration of 20 μg/mL)
